In brackets after ≈: the same amount, converted by molar mass.
Assays:
[1] = target: T1, Long-chain-fatty-acid--AMP ligase FadD28 (Mycobacterium tuberculosis, UniProt P9WQ59); assay: Inhibition of Mycobacterium tuberculosis H37Rv FAAL28 Spectra expressed in Escherichia coli BL21(DE3) cells assessed as cleavage of MEsG by spectroscopic analysis; conditions: read-out: Ki(app)
T1 sequence (P9WQ59 whole entry): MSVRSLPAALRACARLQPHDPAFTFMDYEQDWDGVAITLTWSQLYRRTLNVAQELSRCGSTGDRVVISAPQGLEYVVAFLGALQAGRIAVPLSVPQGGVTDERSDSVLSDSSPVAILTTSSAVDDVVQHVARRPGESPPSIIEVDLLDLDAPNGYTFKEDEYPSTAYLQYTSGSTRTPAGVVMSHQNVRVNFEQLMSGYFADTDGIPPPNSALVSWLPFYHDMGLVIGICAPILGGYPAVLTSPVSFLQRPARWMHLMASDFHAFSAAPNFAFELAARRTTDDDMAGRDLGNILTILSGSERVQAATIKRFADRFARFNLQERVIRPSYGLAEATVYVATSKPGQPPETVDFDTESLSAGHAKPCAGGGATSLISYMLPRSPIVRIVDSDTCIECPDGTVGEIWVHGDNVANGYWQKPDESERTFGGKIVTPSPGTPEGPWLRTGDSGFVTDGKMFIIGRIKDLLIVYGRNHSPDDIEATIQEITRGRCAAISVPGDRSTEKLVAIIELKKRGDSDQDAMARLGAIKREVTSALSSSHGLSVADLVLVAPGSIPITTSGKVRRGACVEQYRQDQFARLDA
Summary of the method: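 Coupled continuous assay with pyrophosphatase (0.04 U) and nucleoside phosphorylase (0.1 U), using 0.45 μM FAAL28 and 33 μM tetradecanoic acid. Buffer was 50 mM Tris·HCl pH 8.0 with 2.5 mM ATP, 5 mM MgCl₂, 0.5 mM DTT, 150 mM hydroxylamine and 0.2 mM MesG. Apparent Ki came from a Morrison equation fit.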

[2] = system: Mycobacterium tuberculosis; assay: Antimycobacterial activity against Mycobacterium tuberculosis H37Rv after 16 hrs; assay type: functional
[3] = target: T1, Long-chain-fatty-acid--AMP ligase FadD28; assay: Inhibition of Mycobacterium tuberculosis H37Rv His-tagged FAAL28 expressed in Escherichia coli; conditions: read-out: Ki(app)
Vero = assay: Cytotoxicity against African green monkey Vero cells assessed as reduction in cell viability after 72 hrs by MTT assay; assay type: cell-based; conditions: Chlorocebus sabaeus
Summary of the method: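 Vero cells were seeded at (2.5–5.0) × 10⁴ per well in MEM with 5% FBS and penicillin/streptomycin. Compounds were added from 20 mM DMSO stocks to a final 100 μM. Controls were 0.5% and 50% DMSO, all in triplicate. After 72 h at 37 °C in 5% CO₂, cells got 1 mg/mL MTT for 3 h. Formazan was dissolved in isopropanol and read at 570/650 nm, with viability expressed relative to DMSO control.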

[4] = system: Mycobacterium tuberculosis; assay: Antimycobacterial activity against Mycobacterium tuberculosis H37Rv ATCC 27294 assessed as inhibition of bacterial growth under 7H9 medium condition after 7 to 14 days by broth microdilution method; assay type: functional; conditions: time 7-14 day
Summary of the method: (§1)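 Mtb H37Rv ATCC 27294 by broth microdilution in GAST or 7H9 base with 5 g/L BSA fraction V, 0.8 g/L NaCl and 0.05% tyloxapol. Carbon source was 20 mM glycerol/10 mM glucose or 0.05 mM sodium palmitate. Compounds came from DMSO stocks with DMSO-only controls. Inoculum was 10⁴-10⁵ cells; growth was read at 7 and 14 days. MIC is the concentration giving >99% growth inhibition; runs were in triplicate.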

[5] = system: Mycobacterium tuberculosis; assay: Antimycobacterial activity against Mycobacterium tuberculosis H37Rv ATCC 27294 assessed as inhibition of bacterial growth under 7H9 medium condition after 7 to 14 days in presence of palmitate by broth microdilution method; assay type: functional; conditions: time 7-14 day; summary of the method: as §1
[6] = target: T2, Medium/long-chain-fatty-acid--CoA/3-oxocholest-4-en-26-oate--CoA ligase (Mycobacterium tuberculosis, UniProt P9WQ51); assay: Inhibition of Mycobacterium tuberculosis H37Rv FACL19 Spectra expressed in Escherichia coli BL21(DE3) cells assessed as cleavage of MEsG by spectroscopic analysis; conditions: read-out: Ki(app)
T2 sequence (P9WQ51 whole entry): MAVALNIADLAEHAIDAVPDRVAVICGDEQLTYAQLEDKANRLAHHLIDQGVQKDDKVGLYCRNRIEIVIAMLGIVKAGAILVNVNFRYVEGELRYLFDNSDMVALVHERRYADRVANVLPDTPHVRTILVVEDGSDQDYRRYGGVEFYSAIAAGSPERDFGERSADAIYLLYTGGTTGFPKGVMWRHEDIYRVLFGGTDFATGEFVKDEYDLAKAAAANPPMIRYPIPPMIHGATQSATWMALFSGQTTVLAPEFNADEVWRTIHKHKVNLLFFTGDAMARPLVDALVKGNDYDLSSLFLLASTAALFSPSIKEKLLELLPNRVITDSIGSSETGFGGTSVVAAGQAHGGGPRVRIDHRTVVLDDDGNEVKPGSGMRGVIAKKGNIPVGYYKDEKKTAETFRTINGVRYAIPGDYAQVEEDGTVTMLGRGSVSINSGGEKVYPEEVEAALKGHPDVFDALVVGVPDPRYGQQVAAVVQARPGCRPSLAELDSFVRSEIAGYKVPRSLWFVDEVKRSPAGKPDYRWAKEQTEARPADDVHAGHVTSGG
Summary of the method: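 FACL19 (0.167 μM) with 250 μM dodecanoic acid in a coupled MesG assay with pyrophosphatase and nucleoside phosphorylase. Buffer was 50 mM Tris·HCl pH 8.0 with 2.5 mM ATP, 5 mM MgCl₂, 0.5 mM DTT and 150 mM hydroxylamine. Apparent Ki came from a Morrison tight-binding fit.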

[7] = target: T2, Medium/long-chain-fatty-acid--CoA/3-oxocholest-4-en-26-oate--CoA ligase; assay: Inhibition of Mycobacterium tuberculosis H37Rv His-tagged FACL19 expressed in Escherichia coli; conditions: read-out: Ki(app)
[8] = system: Mycobacterium tuberculosis; assay: Antimycobacterial activity against Mycobacterium tuberculosis H37Rv ATCC 27294 assessed as inhibition of bacterial growth under GAST medium condition after 7 to 14 days by broth microdilution method; assay type: functional; conditions: time 7-14 day; summary of the method: as §1
[9] = Inhibition of Mycobacterium tuberculosis PKS13
[10] = system: Mycolicibacterium smegmatis; assay: Antimycobacterial activity against Mycobacterium smegmatis; assay type: functional

Row | Structure (SMILES) | Ki [1] | MIC [2] | Ki [3] | IC50 (Vero) | MIC [4] | MIC [5] | Ki [6] | Ki [7] | MIC [8] | IC50 [9] | MIC [10]
1 | CCCCCCCCCCCC(=O)NS(=O)(=O)OC[C@H]1O[C@@H](n2cnc3c(N)ncnc32)[C@H](O)[C@@H]1O | 6.4 µM | 100 µM (≈ 52.9 µg/mL) | 1.5 µM | 28.7 µM | 50 µM (≈ 26.4 µg/mL) | 50 µM | 67.4 µM | 4.9 µM | 0.19 µM (≈ 0.1 µg/mL) |  | 
2 | Cc1cc2oc(=O)cc(-c3cccc(N)c3)c2c(C)c1-c1ccc(CN2CCOCC2)cc1 |  |  |  |  |  |  |  |  |  | 0.5 µM | 
3 | CCCCOCCOCCOCC(=O)NS(=O)(=O)OC[C@H]1O[C@@H](n2cnc3c(N)ncnc32)[C@H](O)[C@@H]1O | > 100 µM |  |  | 16 µM | > 100 µM | > 100 µM | > 100 µM |  | 6.25 µM (≈ 3.43 µg/mL) |  | 
4 | CCCCCCCCCCCCOP(=O)(O)OC[C@H]1O[C@@H](n2cnc3c(N)ncnc32)[C@H](O)[C@@H]1O |  |  |  |  |  |  |  |  |  |  | 20 µM (≈ 10.3 µg/mL)
5 | C=CCCCCCCCCC(=O)NS(=O)(=O)OC[C@H]1O[C@@H](n2cnc3c(N)ncnc32)[C@H](O)[C@@H]1O | > 100 µM |  |  | 11.6 µM | 25 µM (≈ 12.8 µg/mL) | 25 µM | > 100 µM |  | 0.39 µM (≈ 0.2 µg/mL) |  | 
6 | Nc1ncnc2c1ncn2[C@@H]1O[C@H](COS(=O)(=O)NC(=O)CCCCCCCCCCOc2ccccc2)[C@@H](O)[C@H]1O | 0.71 µM |  |  | 2 µM | 50 µM (≈ 30.3 µg/mL) | 50 µM | > 100 µM |  | 3.13 µM (≈ 1.9 µg/mL) |  | 
7 | CCCCCCCC(=O)NS(=O)(=O)OC[C@H]1O[C@@H](n2cnc3c(N)ncnc32)[C@H](O)[C@@H]1O | > 100 µM |  |  | 6 µM | 100 µM (≈ 47.3 µg/mL) | > 100 µM | > 100 µM |  | 12.5 µM (≈ 5.91 µg/mL) |  | 
8 | Nc1ncnc2c1ncn2[C@@H]1O[C@H](COS(=O)(=O)NC(=O)CCCCCCCCCCO)[C@@H](O)[C@H]1O | 92.7 µM |  |  | 42.7 µM | 100 µM (≈ 53.1 µg/mL) | 100 µM | > 100 µM |  | 6.25 µM (≈ 3.32 µg/mL) |  | 
9 | CCCCCCCCCCCCCCCCCC(=O)NS(=O)(=O)OC[C@H]1O[C@@H](n2cnc3c(N)ncnc32)[C@H](O)[C@@H]1O | 0.5 µM |  |  | 0.1 µM | 100 µM (≈ 61.3 µg/mL) | > 100 µM | 2.4 µM |  | 100 µM (≈ 61.3 µg/mL) |  | 
10 | CCCCCCCCC/C=C/C(=O)NS(=O)(=O)OC[C@H]1O[C@@H](n2cnc3c(N)ncnc32)[C@H](O)[C@@H]1O | > 100 µM |  |  | 10.4 µM | > 100 µM | > 100 µM | > 100 µM |  | 100 µM (≈ 52.7 µg/mL) |  | 
11 | NCCCCCCCCCCCC(=O)NS(=O)(=O)OC[C@H]1O[C@@H](n2cnc3c(N)ncnc32)[C@H](O)[C@@H]1O | > 100 µM |  |  | 27.1 µM | 50 µM (≈ 27.2 µg/mL) | 12.5 µM | 93.3 µM |  | 3.13 µM (≈ 1.7 µg/mL) |  | 
12 | CCCCCC/C=C/CCCC(=O)NS(=O)(=O)OC[C@H]1O[C@@H](n2cnc3c(N)ncnc32)[C@H](O)[C@@H]1O | > 100 µM |  |  | 16.8 µM | > 100 µM | > 100 µM | > 100 µM |  | 100 µM (≈ 52.7 µg/mL) |  | 
13 | CCCCCCCCCCCCCC(=O)NS(=O)(=O)OC[C@H]1O[C@@H](n2cnc3c(N)ncnc32)[C@H](O)[C@@H]1O | 1.4 µM |  |  | 0.9 µM | 50 µM (≈ 27.8 µg/mL) | 100 µM | 10 µM |  | 0.39 µM (≈ 0.217 µg/mL) |  | 
14 | CCCCCCCCCOCC(=O)NS(=O)(=O)OC[C@H]1O[C@@H](n2cnc3c(N)ncnc32)[C@H](O)[C@@H]1O | > 100 µM |  |  | 8.7 µM | 25 µM (≈ 13.3 µg/mL) | 25 µM | > 100 µM |  | 0.098 µM (≈ 0.052 µg/mL) |  | 
15 | C#CCCCCCCCCC(=O)NS(=O)(=O)OC[C@H]1O[C@@H](n2cnc3c(N)ncnc32)[C@H](O)[C@@H]1O | > 100 µM |  |  | 9.7 µM | 50 µM (≈ 25.5 µg/mL) | 50 µM | > 100 µM |  | 1.56 µM (≈ 0.796 µg/mL) |  | 
16 | CCCCCCCCC[C@@H]1C[C@@H]1C(=O)NS(=O)(=O)OC[C@H]1O[C@@H](n2cnc3c(N)ncnc32)[C@H](O)[C@@H]1O | 69.8 µM |  |  | 6.1 µM | > 100 µM | > 100 µM | > 100 µM |  | 50 µM (≈ 27 µg/mL) |  | 
17 | [N-]=[N+]=NCCCCCCCCCCCC(=O)NS(=O)(=O)OC[C@H]1O[C@@H](n2cnc3c(N)ncnc32)[C@H](O)[C@@H]1O | 28.5 µM |  |  | 5.6 µM | 12.5 µM (≈ 7.12 µg/mL) | 25 µM | > 100 µM |  | 0.19 µM (≈ 0.108 µg/mL) |  | 
18 | CCCCCCCCCC(=O)NS(=O)(=O)OC[C@H]1O[C@@H](n2cnc3c(N)ncnc32)[C@H](O)[C@@H]1O | 88 µM |  |  | 10.1 µM | 100 µM (≈ 50.1 µg/mL) | > 100 µM | > 100 µM |  | 1.56 µM (≈ 0.781 µg/mL) |  | 
